Data set [1] has as its system Stat3. Put plainly: Stat3 DNA-binding activity/EMSA of nuclear extracts from treated glioma cells. In kind it is cell-based, human. To be noted: 5 μM, glioma cells, EMSA. In general terms: In EMSA bound probe runs differently from free probe, usually more slowly.
In data set [2] the test system is U373MG cells. Put plainly: CyQuant cell proliferation assay. It counts as cell-based. The settings on record: Homo sapiens, U373 MG, 72 h, read-out: IC50 cell proliferation U373MG. The method, boiled down:
(§1)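 CyQuant DNA-dye proliferation assay on cultured cells after 72 h exposure to test compound. Viability expressed relative to DMSO-treated control cells.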

Data set [3] concerns MCF-7 cells. The experiment in a line: CyQuant cell proliferation assay. To be noted: Homo sapiens, MCF7, 72 h, read-out: IC50 cell proliferation MCF-7. In kind it is cell-based. The method, boiled down: as §1
In data set [4] the test system is U251MG cells. The experiment in a line: Cell cycle distribution analysis. It counts as cell-based, human. The settings on record: 15 h treatment. The essentials: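 U251MG cells synchronised by double thymidine block (2 mM) and released for 9 h, then given DMSO or 8 μM test compound for 15 h. Fixed overnight at −20 °C in 70% ethanol/3% FBS in PBS. Stained in PI/RNase buffer for 15 min at room temperature, then DNA content measured by flow cytometry.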

Data set [5] concerns NIH3T3/v-Src fibroblasts. The experiment in a line: Trypan blue exclusion viable cell counting. It counts as cell-based, mouse. The settings on record: 1 and 2.5 μM. The essentials: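 Cells in culture treated once with increasing concentrations of test compound for 0–96 h. Harvested every 24 h, and viable cells counted by trypan blue exclusion under phase-contrast microscopy.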

Data set [6] addresses Stat3:Stat3 (Mus musculus, UniProt P42227). The experiment in a line: Cell-free EMSA, nuclear extracts pre-incubated with compound, hSIE probe. It counts as biochemical.
Data set [7] relates to pErk1/2MAPK. Put plainly: Immunoblotting, U251MG glioma cells. The settings on record: 5 μM. It counts as cell-based, human. The method, boiled down:
(§2)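 U251MG cells given 5 μM test compound for 0–24 h. Whole-cell lysates of equal total protein immunoblotted for pErk1/2, Erk1/2, pS-Akt, Akt, pJAK2, JAK2, SOCS3 and PTP1B, with β-actin or GAPDH as loading reference.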
A general note: Immunoblotting shows a protein as a band on a membrane.

Data set [8] concerns G10 cells. The experiment in a line: Growth of glioma patient-derived xenograft cells in vitro. In kind it is cell-based. To be noted: Homo sapiens, read-out: inhibitory activity against growth of G10 cells.
Data set [9] concerns G22 cells. The description is as above. In kind it is cell-based. The settings on record: Homo sapiens, read-out: inhibitory activity against growth of G22 cells.
Data set [10] in a line: Body weights and signs of toxicity in tumor-bearing mice. It counts as in vivo. The settings on record: 2 mg/kg, oral gavage, 33 days.
Data set [11] concerns G12 cells. Put plainly: Growth of glioma patient-derived xenograft cells in vitro. It counts as cell-based. The settings on record: Homo sapiens, read-out: inhibitory activity against G12 cell growth. On the technique in general: A xenograft is tissue or cells of one species grown in another, often human tumour cells in immunodeficient mice.
For data set [12], the system named is G22 cells. The experiment in a line: 3D spheroid assay. In kind it is cell-based, human. To be noted: 5 μM, treated once.
Data set [13] has as its system protein tyrosine phosphatase (PTP)1B. Put plainly: Immunoblotting, U251MG glioma cells. In kind it is cell-based, human. To be noted: 5 μM. The method, boiled down: as §2
Data set [14] has as its system pYStat3. The experiment in a line: Immunoblotting of pStat3 in treated U251MG cells. It counts as cell-based, human. To be noted: 5 μM, glioma cells, immunoblotting. The essentials: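 Whole-cell lysates from U251MG cells given test compound at 5 μM for 0–24 h, or at 0–5 μM for 2 h. Immunoblotted for pY705Stat3 and total Stat3, with GAPDH as loading reference.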
Data set [15] has as its system pErk1/2MAPK. Put plainly: Immunoblotting, EGF-stimulated NIH3T3/hEGFR fibroblasts. It counts as cell-based, mouse. To be noted: 5 μM pre-treatment. The method, boiled down:
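NIH3T3/hEGFR fibroblasts pretreated with or without 5 μM test compound for 3 h, then stimulated with 1 μg/ml EGF for 12 min. Whole-cell lysates, equal total protein, immunoblotted for pStat1/Stat1, pStat5/Stat5 and pErk1/2/Erk1/2.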

The subject of data set [16] is U251MG cells. The experiment in a line: Scratch assay for migration. To be noted: 5 μM, 19-h treatment. It counts as cell-based, human. The method, boiled down: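 Sub-confluent U251MG monolayers wounded with pipette tips and treated once with test compound (0–5 μM) or DMSO vehicle. Cells allowed to migrate into the denuded area over 19 h, then imaged by microscopy at 10×.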

Data set [17] relates to pStat3. The experiment in a line: Immunoblotting of pStat3 in patient-derived xenograft cells. In kind it is cell-based, human. To be noted: 5 μM, 3 h. The essentials: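 Glioma patient-derived xenograft G22 cells (DMEM, 5–10% heat-inactivated FBS) given 5 μM test compound for 0–24 h. Whole-cell lysates immunoblotted for pStat3 and Stat3, with GAPDH as loading reference.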

Data set [18] has as its system U251MG cells. Put plainly: Immunofluorescence staining/confocal microscopy of mitosis. It counts as cell-based, human. The settings on record: 15 h treatment. The method, boiled down: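 U251MG cells on coverslips synchronised by double thymidine block (2 mM) and released for 9 h. Then given DMSO, 100 nM paclitaxel or 8 μM test compound for 15 h. Fixed in 4% paraformaldehyde, permeabilised with 0.1% digitonin and blocked in 0.2% BSA. Stained with anti-β-tubulin (1:350) and anti-MAP1B (1:300) for 1 h at room temperature, then fluorescent secondaries and DAPI; confocal imaging.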

The test system of data set [19] is NIH3T3 cells. Put plainly: Colony survival assay. It counts as cell-based, mouse. The settings on record: 2.5 μM or less. The method, boiled down:
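Cells seeded as single cells at 250 per well and treated once the next day with test compound (0–5 μM) for 72 h. Grown until large colonies were visible: 1 week for NIH3T3, 2 weeks for U251MG. Colonies stained with crystal violet for 4 h and counted.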

Data set [20] concerns SF295 cells. Put plainly: CyQuant cell proliferation assay. In kind it is cell-based. The settings on record: Homo sapiens, SF-295, 72 h, read-out: IC50 cell proliferation SF295. The essentials: as §1
Data set [21] concerns MDA-MB-231 cells. Put plainly: CyQuant cell proliferation assay. In kind it is cell-based, human. The settings on record: Homo sapiens, MDA-MB-231, 72 h, read-out: IC50 cell proliferation MDA-MB-231. The essentials:
as §1

The test system of data set [22] is pStat3. The experiment in a line: Immunoblots of tumor tissue lysates from treated mice. The settings on record: four-to-five cases out of six. In kind it is in vivo, mouse. The essentials: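 After oral dosing, lysates of residual subcutaneous U251MG tumour tissue from treated and 1% DMSO vehicle mice. Immunoblotted for pStat3 and Stat3, with GAPDH as loading reference.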

Chain of Stat3:Stat3 (P42227 2-770 limits assumed): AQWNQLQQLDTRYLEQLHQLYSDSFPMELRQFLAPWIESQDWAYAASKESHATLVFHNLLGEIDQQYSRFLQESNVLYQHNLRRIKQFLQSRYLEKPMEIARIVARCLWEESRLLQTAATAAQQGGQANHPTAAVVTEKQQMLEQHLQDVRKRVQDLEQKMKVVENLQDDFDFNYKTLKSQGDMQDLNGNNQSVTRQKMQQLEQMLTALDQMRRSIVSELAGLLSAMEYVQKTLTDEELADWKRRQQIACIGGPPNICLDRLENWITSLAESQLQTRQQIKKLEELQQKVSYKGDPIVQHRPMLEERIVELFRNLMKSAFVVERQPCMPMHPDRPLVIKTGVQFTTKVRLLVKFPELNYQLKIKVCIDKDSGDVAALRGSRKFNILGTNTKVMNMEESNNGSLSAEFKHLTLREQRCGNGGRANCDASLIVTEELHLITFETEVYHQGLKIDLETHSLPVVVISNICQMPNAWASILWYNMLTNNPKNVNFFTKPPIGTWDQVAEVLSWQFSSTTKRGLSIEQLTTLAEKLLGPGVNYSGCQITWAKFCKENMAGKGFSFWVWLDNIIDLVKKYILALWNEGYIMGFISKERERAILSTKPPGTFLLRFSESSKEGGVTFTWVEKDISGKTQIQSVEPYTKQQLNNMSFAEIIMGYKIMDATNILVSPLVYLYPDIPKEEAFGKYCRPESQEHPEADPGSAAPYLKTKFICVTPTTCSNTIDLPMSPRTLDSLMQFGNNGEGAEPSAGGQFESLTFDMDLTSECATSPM

In the case of `C/C=C(\C)C(=O)OCC1=C2/C(=C\[C@@]3(C)CC[C@](O)(O3)[C@H](C)C[C@@H]2O)OC1=O` [Compound 22], the “effect on Stat3 DNA-binding activity in treated tumor cells” value in data set [1] is on record as “strongly inhibited”. The IC50 is 6.6 to 8.2 µM in data set [2], 4.8 to 9.6 µM in data set [3], 7.4 to 18.3 µM in data set [20] and 5.2 to 9.1 µM in [21]. Also, the cell cycle distribution result in [4] is recorded as “induced G2/M accumulation”. Moreover, the “growth of NIH3T3/v-Src over normal NIH3T3 fibroblasts” value in data set [5] was “preferential inhibition of growth”. In data set [6] (5 μM, 30 min pre-incubation, NIH3T3/v-Src nuclear extracts), the “Stat3:Stat3/DNA-binding activity (complexation), cell-free EMSA” value was “diminished”. In data set [6] (in the presence of 50 μM Cys), the “Stat3:Stat3/DNA complexation in the presence of Cys” value is “strongly inhibited”. Further, the “effect on pErk1/2MAPK levels” value in data set [7] is on record as “no effects”. Moreover, the inhibition at 5 µM is 45 to 60% in data set [8], 45 to 60% in [9] and 25 to 35% in data set [11]. Besides, the “body weights or obvious signs of toxicity” value in data set [10] is reported as “No significant changes”. In data set [12], the 3D spheroid growth result is listed as “decreased 3D spheroid growth”. The “effect on PTP1B levels” value in data set [13] is recorded as “no effects”. For the same molecule, the “effect on pStat3 in treated tumor cells” value in data set [14] is listed as “strongly inhibited”. Moreover, in [15], the “effect on EGF-stimulated pErk1/2MAPK levels” value was “no effect”. Moreover, the “migration into the denuded area” value in [16] was “slowed migration”. Besides, the “effect on Phospho-Stat3 in G22 cells” value in data set [17] is given as “strongly inhibited”. The “chromatid structures and sister-chromatids segregation (mitosis)” value in data set [18] is on record as “caused defects”. For the same molecule, in [19], the “effects on NIH3T3 colony numbers” value is reported as “moderate or none”. Moreover, in data set [22], the “pStat3 and Stat3 levels in residual tumor tissues” value is reported as “lower”.
